# From PubChem BioAssay
# This is a sample that favours compounds with a hit; in the whole collection about 2% have one here.
# IMP-1 inh-1 = blocks Pseudomonas aeruginosa IMP-1 metallo-beta-lactamase | inhibition, % at 5.6 µM | purified IMP-1, nitrocefin hydrolysis, epi-absorbance fluorescence | actives 0.45% (n = 290,000);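 active means inhibition above the mean plus 3 SD of all compounds in the same screening run, cut at about 4.5% in these data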
#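 system = purified recombinant IMP-1 beta-lactamase | amount = 0.2 nM IMP-1, as dispensed | medium = HEPES buffer pH 7.1 with ZnSO4 and Brij 35 | times = 25 °C, 15 min preincubation, 25 min reaction | detection = plate fluorescence quenching by hydrolysis product, ex 480/em 530 nm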
# VIM-2 inhibitor = inhibitors of Pseudomonas aeruginosa VIM-2 metallo-beta-lactamase | purified VIM-2, nitrocefin hydrolysis, epi-absorbance fluorescence | AID 1527 | inhibition, % at 5.6 µM | actives 0.89% (n = 290,000);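 active means inhibition above the mean of all tested compounds plus 3 SD, cutoff set per screening run, cut at about 7.5% in these data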;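 further: red hydrolysis product quenches plate fluorescence so inhibitors raise well fluorescence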
# HKDC1 inh = HKDC1 (human) hexokinase inhibition; actives 0.16% (n = 340,000); Q2TB90; recombinant HKDC1, G6PDH/diaphorase resazurin coupled fluorescence; AID 493160; inhibition, % at 20 µM;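 active means inhibition above about 35% when tested at 20 µM, limit read from the data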
#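 test system = in-house recombinant HK5 (HKDC1) enzyme | amount = HKDC1 at 5 µg/mL | control set = DMSO-enzyme wells negative, buffer-substituted wells positive | compound = one dose of 20 µM, 1% DMSO | schedule = reaction time 90 min, room temperature, protected from light | technique = resorufin fluorescence at 613 nm | reagent = glucose with 1 mM ATP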
# PvdQ acylase = P. aeruginosa PvdQ acylase inhibition; inhibition, % at 10 µM; AID 488965; actives 0.063% (n = 340,000); purified PvdQ acylase, fluorescence plate reader; in the data active means inhibition above about 30%, passing the limit was not always enough
# beta cell repl = induces beta-cell replication in MIN6 cells; MIN6 cells proliferation, ATPlite luminescence, 48 h; cells starved in 0.2% serum; 100% = growth in 10% serum; proliferation, % at 10 µM; actives 0.29% (n = 330,000);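 active means compounds whose signal lies at least 3.5 SD above the mean of all wells on their plate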
# ATG4B inh = blocks human ATG4B protease cleavage of LC3 substrate. Q9Y4P1. ATG4B cleavage of LC3-PLA2, NBD-HPC fluorescence, 1 h. inhibition, % at 8.33 µM. actives 0.51% (n = 340,000). AID 504462; in the data active means inhibition above about 40%
# IMP-1 inh-2 = IMP-1 inhibition, counter-screen for VIM-2 inhibitors | inhibition, % at 5.6 µM | shares compounds with VIM-2 inhibitor | 1,300 tested, under 10 active | purified IMP-1, nitrocefin hydrolysis, epi-absorbance fluorescence | AID 1856; call rule not given here
# VIM-2 FRET ctr = counter-screen for VIM-2 inhibitors: epi-absorbance artifacts via FRET; shares compounds with VIM-2 inhibitor; purified VIM-2, CCF2 FRET substrate hydrolysis; inhibition, % at 5.6 µM; actives 23% (n = 1,300); AID 1857;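 active means inhibition above the mean of all tested compounds plus 3 SD, cut at about 19% in these data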
# TEM-1 counter = selectivity counter-screen for VIM-2 inhibitors: E. coli TEM-1 inhibitors; inhibition, % at 5.6 µM; Purified TEM-1, nitrocefin hydrolysis, epi-absorbance fluorescence; actives 3% (n = 1,300); shares compounds with VIM-2 inhibitor;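 active means inhibition above that campaign's mean inhibition plus 3 SD, cut at about 0.46% in these data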
# VIM-2 confirm 2 = confirmation of P. aeruginosa VIM-2 metallo-beta-lactamase inhibitors | AID 2187 | shares compounds with VIM-2 inhibitor | inhibition, % at 5.6 µM | purified VIM-2, nitrocefin hydrolysis, epi-absorbance | actives 96% (n = 1,300);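 active means inhibition of the VIM-2 beta-lactamase enzyme above about 11% from the earlier first-round screen, limit read from the data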
# Numbers stand for hits; . = inactive; / = no result given.
SMILES,IMP-1 inh-1,VIM-2 inhibitor,HKDC1 inh,PvdQ acylase,beta cell repl,ATG4B inh,IMP-1 inh-2,VIM-2 FRET ctr,TEM-1 counter,VIM-2 confirm 2
CN(CC(=O)Nc1cccc(F)c1)C(=O)c1ccc(S(=O)(=O)N2CCCC2)cc1,/,/,.,.,.,.,/,/,/,/
COc1ccc(-c2cc(=O)oc3c(O)c(O)ccc23)cc1,.,12.6,.,.,.,.,.,.,.,18.2
CC[C@@H]1C=C(C(=O)O)[C@H](c2ccc3c(c2)OCO3)N1S(=O)(=O)c1ccc(C)cc1,/,/,.,.,.,.,/,/,/,/
CCN(CC)CCNC(=O)c1cn(CC)c2cc(N3CCN(C)CC3)c(F)cc2c1=O,.,12.2,.,.,.,.,.,.,.,26.7
O=C(CCl)c1ccc2c(c1)CCN2C(=O)C1CCCCC1,.,.,.,.,.,.,/,/,/,/
CN1CCN(S(=O)(=O)c2ccc(NC(=S)NC(=O)c3ccccc3)cc2)CC1,.,34,.,.,.,.,.,.,.,63
C=CCn1c2ccccc2c2nnc(SCCN3CCCCC3)nc21,.,18.5,.,.,.,.,.,.,.,22.4
COc1cc(/C=N/NC(=O)C(NC(=O)c2ccccc2)c2n[nH]c(=O)c3ccccc23)ccc1OCC(N)=O (stereo not drawn),.,.,.,.,.,.,/,/,/,/
CCCN(CCC)CCCNC(=O)c1cc2c(=O)n(CC)c3ccccc3c2s1,.,14,.,.,.,.,.,.,.,21
O=C(NCCCn1ccnc1)c1nn2c(C(F)(F)F)cc(-c3ccccc3)nc2c1Cl,.,27,.,51,.,.,.,.,.,53
O=C1Nc2cc(C(=O)NCCCN3CCCC3)ccc2S/C1=C/c1ccccc1F,.,33,.,.,.,.,.,54,.,38
Cc1oc2ccc(Br)cc2c(=O)c1-c1nn[nH]n1,.,21,.,.,.,.,.,41,4.2,27
CCCCN(CC)CCNC(=O)c1cc2c(=O)n(CC)c3ccccc3c2s1,.,14,.,.,.,.,.,.,.,19
C=CC#CC1(O)CC(C)N(C)CC1C (stereo not drawn),.,.,.,.,.,.,/,/,/,/
Cc1cccn2c(=O)c3cc(C(=O)NCCN4CCOCC4)c(=N)n(CCc4ccccc4)c3nc12,.,.,.,.,.,.,/,/,/,/
CN1C(=O)C2(N=c3ccccc3=N2)c2ccccc21,.,19,.,.,.,.,.,.,.,34
CCCCN(CC)CCNC(=O)c1cc2c(=O)n(C)c3ccccc3c2s1,.,21,.,.,.,.,.,.,.,27
COc1ccc2nc3cc(Cl)ccc3c(Nc3cc(C(C)C)c(O)cc3C)c2c1,.,.,.,.,.,.,/,/,/,/
CNC(C)C#Cc1ccc2c(=O)c3c(OC)cccc3oc2c1 (stereo not drawn),.,13.5,/,/,.,/,.,.,.,30.9
COc1ccc(CCn2c(=N)c(C(=O)NCCN3CCOCC3)cc3c(=O)n4cccc(C)c4nc32)cc1OC,.,19,.,.,.,.,.,.,.,27
CN(C(=O)CSc1nc2[nH]ncc2c(=O)[nH]1)c1ccccc1,/,/,.,.,.,.,/,/,/,/
COC(=O)c1c(NC(=O)C(=O)NCCCN2CCOCC2)sc2c1CCCC2,.,12.8,.,.,.,.,.,.,.,18.9
O=C1N/C(=N\N=C\c2cccs2)SC1Cc1cccc(Cl)c1 (stereo not drawn),.,.,.,.,.,.,/,/,/,/
Cc1ccc(-c2nc3ccccc3n3c(C)nnc23)cc1,.,.,/,/,/,/,/,/,/,/
